From ChEMBL document CHEMBL1765011, “Synthesis and c-Met kinase inhibition of 3,5-disubstituted and 3,5,7-trisubstituted quinolines: identification of 3-(4-acetylpiperazin-1-yl)-5-(3-nitrobenzylamino)-7- (trifluoromethyl)quinoline as a novel anticancer agent” (J Med Chem, 2011)
The source made the active and inactive calls. The calls are words filed in the database; no cut-off is given here.

What was measured:
U-87MG ATCC = assay: Antitumor activity against human U87MG cells xenografted in nude mouse assessed as tumor growth inhibition at 50 mg/kg, ip qd for 14 days relative to control; format: functional, organism-based; design: dose 50 mg/kg
Method in brief: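 Tumor cells, (5-10)×10^6, were implanted sc in nude mice and grown to 700-800 mm3. Tumors were cut into 1 mm3 fragments and trocar-transplanted sc. At 100-150 mm3, mice were randomized (n = 6) to vehicle or ip dosing daily. Volumes were measured twice weekly by caliper, TV = length×width²/2. % inhibition used final-day versus day-1 change against vehicle, with Student's t test.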

Mus musculus [1] = assay: Toxicity in mouse NIH/3T3 cells expressing TPR-Met xenografted nude mouse assessed as reduction in body weight at 100 mg/kg, ip qd for 14 days; format: organism-based, NIH3T3; design: dose 100 mg/kg, route intraperitoneal; conditions: in vivo, 336 h
SNU1 = assay: Antiproliferative activity against human SNU1 cells after 72 hrs; conditions: SNU1, 72 h
NIH3T3 = assay: Antiproliferative activity against mouse NIH/3T3 cells expressing TPR-Met after 72 hrs; format: functional, cell-based; conditions: NIH3T3, 72 h
Method in brief: (§1)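 Cells were seeded and exposed next day to a range of compound concentrations for 72 h. Proliferation was read by sulforhodamine B or MTT assay, and IC50 derived.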

NCI-H1993 = assay: Antiproliferative activity against human NCI-H1993 cells after 72 hrs; conditions: NCI-H1993, 72 h
[2] = target: T1, Hepatocyte growth factor receptor (Homo sapiens, UniProt P08581); assay: Inhibition of c-Met in human MKN45 cells assessed as ERK1/2 phosphorylation at 0.1 to 3 uM after 4 hrs by Western blotting; format: cell-based; conditions: MKN-45
Method in brief: (§2)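 Exponentially growing cells were exposed to compound for 4 h at 37 °C and lysed in SDS sample buffer. Lysates were resolved on 10% SDS-PAGE and blotted. Blots were probed for phospho- and total ERK1/2 and AKT, with GAPDH loading control, and detected by ECL.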

Ephrin type-A receptor 2 = Ephrin type-A receptor 2 (Homo sapiens, UniProt P29317); assay: Inhibition of EPH-A2
Method in brief: (§3)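 ELISA on plates precoated with 20 μg/mL poly(Glu,Tyr) 4:1. Buffer: 10 μM ATP, 50 mM HEPES pH 7.4, 50 mM MgCl2, 0.5 mM MnCl2, 0.2 mM Na3VO4, 1 mM DTT, compound in 1% DMSO. Purified kinase was added and incubated 60 min at 37 °C. Phosphotyrosine was detected with PY99 then HRP anti-mouse IgG, o-phenylenediamine, A490. IC50 was taken from inhibition curves.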

[3] = target: Hepatocyte growth factor receptor (Mus musculus) (UniProt P16056); assay: Inhibition of TPR-c-Met phosphorylation expressed in mouse […] cells assessed as ERK1/2 phosphorylation at 0.1 to 3 uM after 4 hrs by Western blotting; format: cell-based; method in brief: as §2
[4] = target: Hepatocyte growth factor receptor (Mus musculus) (UniProt P16056); assay: Inhibition of TPR-c-Met phosphorylation expressed in mouse […] cells assessed as AKT phosphorylation at 0.1 to 3 uM after 4 hrs by Western blotting; format: cell-based; method in brief: as §2
[5] = AUC (0 to infinity) in mouse at 20 mg/kg, po; format: ADME, organism-based; design: dose 20 mg/kg, route oral, time infinity; conditions: plasma
Method in brief: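 Mice dosed orally at 20 mg/kg in DMSO/Tween 80/normal saline vehicle; plasma concentration-time profile used to derive AUC0-∞. Values are the average of three runs.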

[6] = target: T1, Hepatocyte growth factor receptor; assay: Inhibition of c-Met phosphorylation in human H1993 cells at 0.1 to 3 uM after 4 hrs by Western blotting; format: cell-based
Method in brief: (§4)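 Exponentially growing cells were treated with compound for 4 h at 37 °C and lysed in SDS sample buffer. Lysates were run on 10% SDS-PAGE and blotted to nitrocellulose. Blots were probed for phospho-c-Met and total c-Met, with GAPDH as loading control, and detected by ECL.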

[7] = Oral bioavailability in mouse at 20 mg/kg; format: ADME, organism-based; conditions: in vivo
BaF3 [8] = assay: Antiproliferative activity against mouse BAF3 cells expressing TPR-Met after 72 hrs in absence of IL-3; format: functional, cell-based; conditions: BaF3, 72 h; method in brief: as §1
[9] = target: Hepatocyte growth factor receptor (Mus musculus) (UniProt P16056); assay: Inhibition of TPR-MET autophosphorylation in mouse NIH3T3 cells after 4 hrs by Western blotting; format: cell-based; method in brief: as §4
[10] = target: Vascular endothelial growth factor receptor 2 (Homo sapiens, UniProt P35968); assay: Inhibition of KDR; method in brief: as §3
[11] = target: T1, Hepatocyte growth factor receptor; assay: Inhibition of purified recombinant c-Met at incubated for 30 mins measured after 100 fold dilution
MCF7 = assay: Antiproliferative activity against human MCF7 cells after 72 hrs; conditions: MCF7, 72 h
[12] = target: Hepatocyte growth factor receptor (Mus musculus) (UniProt P16056); assay: Inhibition of TPR-c-Met phosphorylation expressed in mouse BAF3 cells assessed as AKT phosphorylation at 0.1 to 3 uM after 4 hrs by Western blotting; format: cell-based; method in brief: as §2
MKN-45 = assay: Antiproliferative activity against human MKN45 cells after 72 hrs; conditions: MKN-45, 72 h
[13] = target: Proto-oncogene tyrosine-protein kinase Src (Homo sapiens, UniProt P12931); assay: Inhibition of c-Src; method in brief: as §3
[14] = Tmax in mouse at 20 mg/kg, po; format: ADME, organism-based; design: dose 20 mg/kg, route oral; conditions: in vivo
Mus musculus [15] = assay: Toxicity in human U87MG cells xenografted nude mouse assessed as reduction of body weight at 100 mg/kg, ip qd for 14 days; format: organism-based, U-87MG ATCC; design: dose 100 mg/kg, route intraperitoneal; conditions: in vivo, 336 h
Ephrin type-B receptor 2 = Ephrin type-B receptor 2 (Homo sapiens, UniProt P29323); assay: Inhibition of EPH-B2; method in brief: as §3
[16] = target: T1, Hepatocyte growth factor receptor; assay: Inhibition of c-Met phosphorylation in human H1993 cells at 0.5 uM after 4 hrs by Western blotting; format: cell-based; method in brief: as §4
[17] = target: Macrophage-stimulating protein receptor (Homo sapiens, UniProt Q04912); assay: Inhibition of RON; method in brief: as §3
BaF3 [18] = assay: Antiproliferative activity against mouse BAF3 cells expressing TPR-Met after 72 hrs in presence of IL-3; format: functional, cell-based; conditions: BaF3, 72 h; method in brief: as §1
[19] = target: Hepatocyte growth factor receptor (Mus musculus) (UniProt P16056); assay: Inhibition of TPR-c-Met phosphorylation expressed in mouse BAF3 cells assessed as ERK1/2 phosphorylation at 0.1 to 3 uM after 4 hrs by Western blotting; format: cell-based; method in brief: as §2
[20] = target: T1, Hepatocyte growth factor receptor; assay: Inhibition of c-Met in human H1993 cells assessed as AKT phosphorylation at 0.1 to 3 uM after 4 hrs by Western blotting; format: cell-based; method in brief: as §2
[21] = Half life in mouse at 10 mg/kg, iv; format: ADME, organism-based; design: dose 10 mg/kg, route intravenous; conditions: in vivo
Method in brief: (§5)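 Single iv dose of 10 mg/kg to mice, vehicle DMSO/Tween 80/normal saline. Clearance and half-life were derived from plasma concentration-time data. Average of three runs.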

[22] = Volume of distribution at steady state in mouse at 10 mg/kg, iv; format: ADME, organism-based; design: dose 10 mg/kg, route intravenous; conditions: in vivo, read-out: Vdss
[23] = target: T1, Hepatocyte growth factor receptor; assay: Inhibition of c-Met in human H1993 cells assessed as ERK1/2 phosphorylation at 0.1 to 3 uM after 4 hrs by Western blotting; format: cell-based; method in brief: as §2
MDA-MB-231 = assay: Antiproliferative activity against human MDA-MB-231 cells after 72 hrs; conditions: MDA-MB-231, 72 h
[24] = Clearance in mouse at 10 mg/kg, iv; format: ADME, organism-based; design: dose 10 mg/kg, route intravenous; conditions: in vivo; method in brief: as §5
[25] = target: Hepatocyte growth factor receptor (Mus musculus) (UniProt P16056); assay: Inhibition of TPR-MET autophosphorylation in mouse BaF3 cells after 4 hrs by Western blotting; format: cell-based; method in brief: as §4
[26] = target: Mast/stem cell growth factor receptor Kit (Homo sapiens, UniProt P10721); assay: Inhibition of c-Kit; method in brief: as §3
Sequence of Mast/stem cell growth factor receptor Kit (P10721 whole entry): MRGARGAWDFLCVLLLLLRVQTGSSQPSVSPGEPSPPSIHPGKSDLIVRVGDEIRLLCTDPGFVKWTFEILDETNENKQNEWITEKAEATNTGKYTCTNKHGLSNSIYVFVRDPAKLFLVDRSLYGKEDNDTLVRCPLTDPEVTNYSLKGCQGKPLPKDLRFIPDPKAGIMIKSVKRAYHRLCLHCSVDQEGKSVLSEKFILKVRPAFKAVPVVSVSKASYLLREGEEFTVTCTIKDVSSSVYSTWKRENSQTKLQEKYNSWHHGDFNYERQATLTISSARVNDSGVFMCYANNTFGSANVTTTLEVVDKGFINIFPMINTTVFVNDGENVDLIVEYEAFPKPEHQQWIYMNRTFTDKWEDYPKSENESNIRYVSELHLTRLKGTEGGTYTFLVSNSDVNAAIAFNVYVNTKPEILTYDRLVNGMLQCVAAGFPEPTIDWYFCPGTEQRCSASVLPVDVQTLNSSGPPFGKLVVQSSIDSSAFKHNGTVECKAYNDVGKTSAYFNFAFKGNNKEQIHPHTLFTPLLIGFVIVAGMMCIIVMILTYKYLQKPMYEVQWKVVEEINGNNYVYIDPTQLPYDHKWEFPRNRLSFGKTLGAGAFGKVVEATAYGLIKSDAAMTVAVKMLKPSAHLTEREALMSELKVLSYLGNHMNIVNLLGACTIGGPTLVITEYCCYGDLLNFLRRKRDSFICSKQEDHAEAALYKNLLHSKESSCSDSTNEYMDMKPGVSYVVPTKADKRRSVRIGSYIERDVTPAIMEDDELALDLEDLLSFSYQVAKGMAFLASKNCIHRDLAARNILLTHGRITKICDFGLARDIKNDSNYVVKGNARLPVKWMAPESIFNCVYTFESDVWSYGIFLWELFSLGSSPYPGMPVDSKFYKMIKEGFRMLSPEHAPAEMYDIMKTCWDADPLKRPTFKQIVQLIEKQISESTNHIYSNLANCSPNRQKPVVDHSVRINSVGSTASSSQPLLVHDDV

T1 sequence (P08581 whole entry): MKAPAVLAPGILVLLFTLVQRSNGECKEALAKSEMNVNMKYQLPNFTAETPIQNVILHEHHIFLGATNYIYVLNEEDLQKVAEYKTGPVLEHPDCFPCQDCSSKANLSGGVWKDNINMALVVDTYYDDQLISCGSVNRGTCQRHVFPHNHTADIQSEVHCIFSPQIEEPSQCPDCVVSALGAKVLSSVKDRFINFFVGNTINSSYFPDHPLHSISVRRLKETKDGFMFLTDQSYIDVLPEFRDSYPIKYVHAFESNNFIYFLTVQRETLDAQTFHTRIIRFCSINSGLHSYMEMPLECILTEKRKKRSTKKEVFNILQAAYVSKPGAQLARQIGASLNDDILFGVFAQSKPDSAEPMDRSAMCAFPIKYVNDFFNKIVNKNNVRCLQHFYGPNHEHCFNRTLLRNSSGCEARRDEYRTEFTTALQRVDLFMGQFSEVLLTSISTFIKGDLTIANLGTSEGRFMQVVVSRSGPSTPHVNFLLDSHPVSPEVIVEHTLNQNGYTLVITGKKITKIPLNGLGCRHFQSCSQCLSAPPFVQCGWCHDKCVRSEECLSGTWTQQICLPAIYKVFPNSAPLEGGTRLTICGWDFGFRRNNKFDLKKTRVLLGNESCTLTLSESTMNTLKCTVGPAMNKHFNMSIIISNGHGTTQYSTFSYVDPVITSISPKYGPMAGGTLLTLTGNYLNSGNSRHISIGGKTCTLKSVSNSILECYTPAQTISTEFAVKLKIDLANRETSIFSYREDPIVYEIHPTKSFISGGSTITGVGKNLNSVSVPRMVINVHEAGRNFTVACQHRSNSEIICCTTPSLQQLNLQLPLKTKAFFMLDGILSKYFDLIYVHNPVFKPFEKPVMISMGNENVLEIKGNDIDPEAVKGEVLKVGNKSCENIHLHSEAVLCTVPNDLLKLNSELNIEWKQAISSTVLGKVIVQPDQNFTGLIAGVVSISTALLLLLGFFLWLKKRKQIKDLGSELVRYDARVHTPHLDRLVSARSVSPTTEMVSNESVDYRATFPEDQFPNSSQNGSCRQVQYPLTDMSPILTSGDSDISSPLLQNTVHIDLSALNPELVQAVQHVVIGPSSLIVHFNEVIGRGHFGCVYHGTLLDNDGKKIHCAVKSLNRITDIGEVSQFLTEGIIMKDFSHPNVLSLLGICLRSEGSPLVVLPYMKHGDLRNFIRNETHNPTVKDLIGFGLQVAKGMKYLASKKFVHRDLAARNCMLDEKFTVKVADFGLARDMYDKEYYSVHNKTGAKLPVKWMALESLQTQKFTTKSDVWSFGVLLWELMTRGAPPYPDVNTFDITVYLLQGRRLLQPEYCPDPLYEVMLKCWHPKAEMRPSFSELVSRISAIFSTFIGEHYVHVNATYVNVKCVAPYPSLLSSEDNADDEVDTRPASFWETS
Sequence of Hepatocyte growth factor receptor (Mus musculus) (P16056 whole entry): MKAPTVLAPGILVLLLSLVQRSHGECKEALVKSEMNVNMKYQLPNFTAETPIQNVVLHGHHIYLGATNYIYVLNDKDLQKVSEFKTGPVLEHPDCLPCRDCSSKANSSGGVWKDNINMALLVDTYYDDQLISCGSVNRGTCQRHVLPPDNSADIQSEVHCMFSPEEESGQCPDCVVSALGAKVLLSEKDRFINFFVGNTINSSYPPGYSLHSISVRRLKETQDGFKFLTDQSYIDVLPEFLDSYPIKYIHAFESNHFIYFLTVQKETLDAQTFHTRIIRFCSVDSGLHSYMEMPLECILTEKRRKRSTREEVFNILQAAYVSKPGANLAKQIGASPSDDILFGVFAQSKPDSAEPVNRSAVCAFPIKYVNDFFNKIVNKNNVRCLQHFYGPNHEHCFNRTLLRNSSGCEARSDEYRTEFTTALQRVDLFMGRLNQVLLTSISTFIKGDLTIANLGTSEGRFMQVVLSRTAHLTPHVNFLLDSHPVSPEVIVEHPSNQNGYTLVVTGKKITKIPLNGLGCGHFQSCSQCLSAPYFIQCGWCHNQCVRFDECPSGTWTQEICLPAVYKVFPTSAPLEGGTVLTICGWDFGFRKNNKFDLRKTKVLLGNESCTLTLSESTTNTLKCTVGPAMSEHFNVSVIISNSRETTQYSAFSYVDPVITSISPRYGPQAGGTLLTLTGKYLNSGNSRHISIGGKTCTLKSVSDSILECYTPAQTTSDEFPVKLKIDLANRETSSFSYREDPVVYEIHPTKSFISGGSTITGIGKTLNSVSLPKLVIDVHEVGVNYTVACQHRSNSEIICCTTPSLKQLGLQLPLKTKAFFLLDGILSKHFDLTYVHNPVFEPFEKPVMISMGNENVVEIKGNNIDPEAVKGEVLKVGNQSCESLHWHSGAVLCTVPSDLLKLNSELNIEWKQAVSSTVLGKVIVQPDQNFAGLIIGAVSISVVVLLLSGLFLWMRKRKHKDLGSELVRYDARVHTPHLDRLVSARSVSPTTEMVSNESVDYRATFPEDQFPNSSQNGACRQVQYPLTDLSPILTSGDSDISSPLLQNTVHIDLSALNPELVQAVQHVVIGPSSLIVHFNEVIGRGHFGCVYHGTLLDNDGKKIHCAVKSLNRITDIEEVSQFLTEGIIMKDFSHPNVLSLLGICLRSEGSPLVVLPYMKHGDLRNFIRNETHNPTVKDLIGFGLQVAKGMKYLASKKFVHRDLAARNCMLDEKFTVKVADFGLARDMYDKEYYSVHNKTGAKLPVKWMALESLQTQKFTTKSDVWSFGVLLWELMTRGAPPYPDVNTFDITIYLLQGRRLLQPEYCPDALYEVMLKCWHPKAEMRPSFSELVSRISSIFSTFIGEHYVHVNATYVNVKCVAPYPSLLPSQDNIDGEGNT
Sequence of Macrophage-stimulating protein receptor (Q04912 25-304 limits assumed): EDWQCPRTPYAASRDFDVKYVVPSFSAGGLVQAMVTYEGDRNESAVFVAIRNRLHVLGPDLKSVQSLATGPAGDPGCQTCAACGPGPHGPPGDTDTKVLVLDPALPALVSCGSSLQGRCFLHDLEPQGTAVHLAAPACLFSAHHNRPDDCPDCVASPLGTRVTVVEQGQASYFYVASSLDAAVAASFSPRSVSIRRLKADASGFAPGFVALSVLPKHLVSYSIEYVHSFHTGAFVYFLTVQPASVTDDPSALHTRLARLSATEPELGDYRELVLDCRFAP
Sequence of Macrophage-stimulating protein receptor (Q04912 310-1400 limits assumed): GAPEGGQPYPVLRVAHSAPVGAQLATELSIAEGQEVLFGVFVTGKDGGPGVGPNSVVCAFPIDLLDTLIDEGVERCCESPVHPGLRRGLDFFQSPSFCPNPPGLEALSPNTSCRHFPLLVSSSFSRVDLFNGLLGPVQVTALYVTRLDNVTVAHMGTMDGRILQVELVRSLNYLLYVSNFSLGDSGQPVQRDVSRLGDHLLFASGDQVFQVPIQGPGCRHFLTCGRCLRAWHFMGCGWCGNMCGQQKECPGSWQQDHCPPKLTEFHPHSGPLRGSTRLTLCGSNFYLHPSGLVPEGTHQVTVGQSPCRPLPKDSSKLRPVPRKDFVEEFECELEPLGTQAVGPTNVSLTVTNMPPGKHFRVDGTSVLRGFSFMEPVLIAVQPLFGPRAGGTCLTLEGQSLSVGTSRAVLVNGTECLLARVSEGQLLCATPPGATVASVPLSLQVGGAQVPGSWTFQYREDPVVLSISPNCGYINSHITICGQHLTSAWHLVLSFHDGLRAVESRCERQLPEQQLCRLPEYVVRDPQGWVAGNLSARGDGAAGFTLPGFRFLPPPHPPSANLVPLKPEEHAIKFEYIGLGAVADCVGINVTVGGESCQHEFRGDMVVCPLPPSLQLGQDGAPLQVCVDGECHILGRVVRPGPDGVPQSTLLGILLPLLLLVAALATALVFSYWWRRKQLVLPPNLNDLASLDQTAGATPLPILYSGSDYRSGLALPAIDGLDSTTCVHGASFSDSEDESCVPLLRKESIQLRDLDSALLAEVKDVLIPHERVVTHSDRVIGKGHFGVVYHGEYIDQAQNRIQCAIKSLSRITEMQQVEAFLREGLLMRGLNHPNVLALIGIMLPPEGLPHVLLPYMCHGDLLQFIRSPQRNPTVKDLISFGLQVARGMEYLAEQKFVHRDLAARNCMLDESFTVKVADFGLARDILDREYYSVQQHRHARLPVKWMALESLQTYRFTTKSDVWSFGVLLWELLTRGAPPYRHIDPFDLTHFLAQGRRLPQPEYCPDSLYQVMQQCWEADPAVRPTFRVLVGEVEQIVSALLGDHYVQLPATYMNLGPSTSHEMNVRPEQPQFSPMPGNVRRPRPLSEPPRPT

IC50 (SNU1): ≥ 50 µM | IC50 (NCI-H1993): 5.3 µM | inhibition [2]: Active | IC50 (Ephrin type-A receptor 2): > 10 µM | inhibition [3]: Active | inhibition [4]: Active | AUC(0-inf) [5]: 2100 ng·h/mL | inhibition [6]: Active | bioavailability [7]: 37.5% | IC50 (BaF3 [8]): 0.39 µM | inhibition [9]: Dose-dependent effect | IC50 [10]: > 10 µM | inhibition [11]: inactive | IC50 (MCF7): 16 µM | inhibition [12]: Active | IC50 (MKN-45): 1 µM | IC50 [13]: > 10 µM | Tmax [14]: 3 h | IC50 (Ephrin type-B receptor 2): > 10 µM | inhibition [16]: Active | IC50 [17]: > 10 µM | IC50 (BaF3 [18]): 12.2 µM | inhibition [19]: Active | inhibition [20]: Active | half-life [21]: 3.25 h | Vd [22]: 16.7 L/kg | inhibition [23]: Active | IC50 (MDA-MB-231): ≥ 50 µM | clearance [24]: 59.8 mL/min/kg | inhibition [25]: Dose-dependent effect | IC50 [26]: > 10 µM
SMILES: CC(=O)N1CCN(c2cnc3cc(C(F)(F)F)cc(NCc4cccc([N+](=O)[O-])c4)c3c2)CC1
inhibition (U-87MG ATCC): Active | Activity (Mus musculus [1]): Non-toxic | IC50 (NIH3T3): 2 µM | Activity (Mus musculus [15]): Non-toxic
